# High-throughput results: PubChem BioAssay, Broad Institute
# Shown are actives, neighbours in structure and some others; about 3.8% of the full set was active somewhere.
# ARNT TACC3 PPI – disruptors of ARNT/TACC3 protein interaction, primary screen, biochemical, AlphaScreen, single concentration | Transforming acidic coiled-coil-containing protein 3 (Homo sapiens), Q9Y6A5 | AlphaScreen His-ARNT PAS-B/GST-TACC3 binding, luminescence; TACC3 fragment carries E629A point mutation | inhibition, % at 9.99 µM | 390,000 tested, 0.66% active;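 active = mean inhibition of replicates at least 50% and at least half of replicates each reaching 50%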;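 note: 0% = complete ARNT plus TACC3 wells and 100% = ARNT alone without TACC3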
# DENV2 CPE – inhibitors of DENV2 cytopathic effect, primary screen, cell-based, plate reader, single concentration | DENV2-infected cells, cytopathic effect rescue | 350,000 tested, 1.7% active | AID 651640, 2012 | CPE inhibition, % at 9.99 µM; in the data active = CPE inhibition above about 20%, passing the limit was not always enough; tested in BHK-21 cells;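 note: 0% = median of neutral control wells and 100% = median of positive control wells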
# Xi reactivation – activators of inactive X chromosome reactivation, primary screen, imaging, XiGFP fibroblasts, GFP high-content imaging, set 2. XiGFP mouse fibroblasts, % GFP-positive cells imaging, 3 d; cells co-treated with 5-aza-dC sensitizer; scaled so ellipticine positive control = 100%. activation, % at 7.58 µM. 360,000 tested, 0.055% active;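 active = mean normalized replicate activation at least 10% and every replicate at or above 10%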;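 note: 0% = median of on-plate neutral control wells and 100% = ellipticine 6 µM median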
#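 Material: XiGFP fibroblasts, SV40-immortalized. Buffer or medium: DMEM plus 5-aza-dC sensitizer. Compound: single concentration per compound, delivered by pin transfer. Times: 3 days compound exposure. Controls: ellipticine 6 µM.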
# SIRT5 block – SIRT5 desuccinylase inhibitors, primary screen, biochemical, fluorescence imaging, single point, set 5; 330,000 tested, 1.1% active; inhibition, % at 15 µM; Purified SirT5, succinyl-peptide AMC, trypsin-coupled fluorescence; NAD-dependent protein deacylase sirtuin-5, mitochondrial (Homo sapiens), Q9NXA8; in the data active = inhibition above about 15%
# Target sequence (Q9NXA8 whole entry, looked up): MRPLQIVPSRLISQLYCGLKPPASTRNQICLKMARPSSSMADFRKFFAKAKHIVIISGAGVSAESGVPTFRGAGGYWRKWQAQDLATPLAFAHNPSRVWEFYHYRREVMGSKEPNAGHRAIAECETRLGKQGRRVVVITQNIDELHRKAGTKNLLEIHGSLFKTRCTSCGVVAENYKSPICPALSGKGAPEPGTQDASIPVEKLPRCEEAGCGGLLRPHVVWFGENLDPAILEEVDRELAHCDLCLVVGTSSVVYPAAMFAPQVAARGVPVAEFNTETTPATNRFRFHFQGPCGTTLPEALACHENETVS
# FN deposit inh – inhibitors of fibronectin matrix deposition, primary screen, AH1F cells, Alexa488-fibronectin fluorescence, plate reader; AH1F fibroblasts, overnight; inhibition, % at 12.6 µM; 350,000 tested, 0.086% active; AID 743247, 2014;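 active = mean inhibition across replicates of 30% or more, regardless of how many single replicates reach that level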;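 note: positive control wells lacked labelled fibronectin entirely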
#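 material = AH1F fibroblast monolayer depositing Alexa488-labelled fibronectin into matrix | amount = 10000 AH1F cells/well | buffer or medium = DMEM plus 2% serum, read in PBS | incubation = 1 h cell adhesion before compound, then overnight fibronectin incubation | detection = fluorescence at 485 nm excitation, 525 nm emission | evaluation = percent inhibition as loss of matrix-bound fibronectin fluorescence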
# FGF22 binding-1 – binders of human FGF22 protein, primary screen, FGF22 synaptogenesis inhibitor project, biophysical, thermal shift, single point; Fibroblast growth factor 22 (Homo sapiens), Q9HCT0; recombinant FGF22 thermal shift, SYPRO orange fluorescence; percent of sucrose octasulfate shift, DMSO zero; activity (Tm shift, normalised), % at 9.99 µM; 340,000 tested, 1.5% active; AID 651658, 2012;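 active = mean Tm shift, scaled 0 neutral to 100 positive control, at about 1.3% or above, every replicate too, limit read from the data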
# Target sequence (Q9HCT0 whole entry, looked up): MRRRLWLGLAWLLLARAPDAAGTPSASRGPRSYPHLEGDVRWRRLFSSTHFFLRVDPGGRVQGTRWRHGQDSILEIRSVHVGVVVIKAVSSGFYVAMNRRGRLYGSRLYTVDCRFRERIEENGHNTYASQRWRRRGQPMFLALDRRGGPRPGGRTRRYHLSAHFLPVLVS
# ARNT Alpha ctr-1 – AlphaScreen signal interference compounds, dose response, artefact control for ARNT-TACC3 interaction inhibitor project, biochemical, luminescence, cherry-pick. shares compounds with ARNT TACC3 PPI. His-ARNT PASB-GST AlphaScreen artifact counter-screen. AC50, µM (titrated, usually from 68 µM), for the others: at the top dose activity change, negative = signal decrease. 1,200 tested, 50% active. AID 651705, 2012;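 active = every separate test run was called active for a drop in luminescence, with AC50 within twice the top valid dose, actives reach about 71 µM in these data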
# ARNT Alpha ctr-2 – AlphaScreen signal interference by compounds, dose response, artefact control for ARNT/TACC3 disruptor project, biochemical, dual-tagged ARNT, dry powder; shares compounds with ARNT TACC3 PPI; Dual-tagged His-ARNT PASB-GST AlphaScreen artifact counter-screen; AC50, µM; 45 tested, 70% active; AID 720564, 2013;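 active = luminescence drop, with half-maximal potency fitted within twice the sample's top valid dose, cut at about 70 µM in these data; inactive = the rest, including signal moving the wrong way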
# FGF22 binding-2 – binders of human FGF22 protein, dose response, FGF22 synaptogenesis inhibitor project, biophysical, thermal shift, cherry-pick retest. recombinant FGF22 thermal shift, SYPRO orange fluorescence. shares compounds with FGF22 binding-1. 1,000 tested, 2% active. thermal shift activity, °C (ΔTm) at 38 µM. AID 720646, 2013;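 active = fitted rise in melting shift crosses a set limit at or below the top valid dose tested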
# TSA no protein – compound-only thermal shift signal without protein, dose response, artefact control for FGF22 binder project, biochemical, cherry-picked samples, RT-PCR instrument | shares compounds with FGF22 binding-1 | compound-only SYPRO orange thermal shift counter-screen, no protein | AC50, µM (highest dose often 38 µM) | 1,000 tested, 2% active | AID 743019, 2013;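 active = rising signal whose fitted curve reaches the 0.54 level within the top valid dose, showing a melting point, actives reach about 13 µM in these data; inactive = the rest, including activity in the opposite direction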; note: value is where the raw curve crosses a fixed level and not half-maximal
# Numbers without * were called inactive; i = inactive; ? = inconclusive; · = no result given.
SMILES,ARNT TACC3 PPI,DENV2 CPE,Xi reactivation,SIRT5 block,FN deposit inh,FGF22 binding-1,FGF22 binding-2,TSA no protein,others
CC(=O)Nc1ccc(S(=O)(=O)N2Cc3ccccc3-n3nncc3C2)cc1,·,8,0,0,0,23*,0.12,i,
O=C(Nc1ccccc1)c1cccn(Cc2ccccc2)c1=O,-13,19,0,5,2,1.4*,-0.16,i,
O=C(NCCN1CCC2(CC1)C(=O)NCN2c1ccccc1)c1ccc2ccccc2c1,·,-1,0,·,16,1.9*,0.034,i,
CCn1nc(-c2cccnc2)nc2c(=O)n(C)c(=O)nc1-2,·,·,·,·,·,·,·,·,ARNT Alpha ctr-2=i
CC(C)NC(=O)N1C[C@@H]2C(c3ccccc3)[C@H](C1)N2CC1CC1 (some centres undefined),·,·,0,·,4,·,·,·,
COC(=O)[C@H]1[C@H](CO)[C@H]2Cn3c(ccc(C4=CCCC4)c3=O)[C@@H]1N2C(=O)C1CCCCC1,·,·,1,·,·,·,·,·,
COc1cccc(CC(=O)N(C)C2CCCN(Cc3ccccc3F)C2)c1 (centres undefined),1,?,1,18*,-7,0,·,·,
O=C(Cc1ccccn1)N1CCCCN2[C@H](CO)[C@H](c3ccc(-c4ccccc4)cc3)[C@@H]2C1,-1,18,0,-2,·,0,·,·,
CN(C)Cc1c[nH]c2ccccc12,-4,-11,·,-2,·,19*,0.045,i,
O=C1NC(=O)N(c2ccccc2)C(=O)/C1=C/C=C/c1ccco1,0,-2,0,5,-16,0,·,·,
O=C1NC(=O)C(=Cc2ccc(-c3ccc(Cl)cc3)o2)C(=O)N1,21,·,·,·,·,·,·,·,
C=CCn1c(O)c(C(C)=NCCCn2ccnc2)c(=O)[nH]c1=O,84*,-4,0,-2,4,0,·,·,
C=CCN1[C@@H]2CN(C(C)=O)C[C@H]1C2c1ccccc1 (some centres undefined),·,·,0,·,-2,·,·,·,
O=C(Nc1ccc(Cl)cc1)O/N=C(\c1ccccc1)c1ccccn1,50*,·,·,·,·,·,·,·,ARNT Alpha ctr-1=-38%
N#CC1(c2ccccc2)CCN(C2CC(=O)N(c3cccc(F)c3)C2=O)CC1 (centres undefined),5,7,0,-4,-3,0,·,·,
Cc1c(N=Cc2c(O)n(C)c(=O)[nH]c2=O)c(=O)n(-c2ccccc2)n1C,·,2,0,-7,1,0,·,·,
O=C(O)[C@@H]1[C@@H](CO)[C@@H]2Cn3c(ccc(-c4ccncc4)c3=O)[C@H]1N2C(=O)C1CC1,·,·,0,·,·,·,·,·,
Cc1cc(OCC(=O)NC(Cc2ccc(Cl)cc2)C(=O)O)c2c3c(c(=O)oc2c1)CCC3 (centres undefined),-3,-16,·,-2,·,1.7*,-0.15,i,
